One molecule from ChEMBL document CHEMBL4765301, “Discovery of novel TNNI3K inhibitor suppresses pyroptosis and apoptosis in murine myocardial infarction injury” (Eur J Med Chem, 2020) can be followed below.

Active and inactive are the calls of the source. The calls are words filed in the database; no cut-off is given here.

Test [1] deals with H9c2. In words: Inhibition of OGD-induced apoptosis in rat H9c2 cells assessed as reduction in NLRP3 level at 0.5 to 1 uM by immunofluorescence staining based fluorescence microscopy. The format is functional, cell-based. The conditions noted are these: dose 0.5-1 µM. A digest of the protocol:
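In OGD-exposed H9c2 cells treated with 0.5 or 1.0 µM inhibitor, intracellular distribution and co-localisation of caspase-1 and NLRP3 were assessed by immunofluorescence microscopy.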

Test [2] has as its system Mus musculus. In words: In vivo inhibition of TNNI3K in C57BL/6 mouse assessed as reduction in GSDMD at 25 mg/kg, ip administered for 28 days and measured on day 28 by immunohistochemical staining based fluorescence microscopy. The format is functional, organism-based. The conditions noted are these: time 28.0 day. The method, boiled down: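 Male C57BL/6 mice (5-6 weeks) with LAD-ligation MI; sham, saline or 25 mg/kg ip every two days, n=4, 28 days. Heart sections given EDTA (pH 8.0) or citrate (pH 6.0) microwave antigen retrieval, then primary antibody 30-40 min at 37°C. Detection by HRP polymer secondary with DAB (IHC) or fluorescent secondary (IF). Positive cells were quantified.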

Test [3] addresses T1, Serine/threonine-protein kinase TNNI3K (Rattus norvegicus) (UniProt Q7TQP6).
T1 sequence (whole entry): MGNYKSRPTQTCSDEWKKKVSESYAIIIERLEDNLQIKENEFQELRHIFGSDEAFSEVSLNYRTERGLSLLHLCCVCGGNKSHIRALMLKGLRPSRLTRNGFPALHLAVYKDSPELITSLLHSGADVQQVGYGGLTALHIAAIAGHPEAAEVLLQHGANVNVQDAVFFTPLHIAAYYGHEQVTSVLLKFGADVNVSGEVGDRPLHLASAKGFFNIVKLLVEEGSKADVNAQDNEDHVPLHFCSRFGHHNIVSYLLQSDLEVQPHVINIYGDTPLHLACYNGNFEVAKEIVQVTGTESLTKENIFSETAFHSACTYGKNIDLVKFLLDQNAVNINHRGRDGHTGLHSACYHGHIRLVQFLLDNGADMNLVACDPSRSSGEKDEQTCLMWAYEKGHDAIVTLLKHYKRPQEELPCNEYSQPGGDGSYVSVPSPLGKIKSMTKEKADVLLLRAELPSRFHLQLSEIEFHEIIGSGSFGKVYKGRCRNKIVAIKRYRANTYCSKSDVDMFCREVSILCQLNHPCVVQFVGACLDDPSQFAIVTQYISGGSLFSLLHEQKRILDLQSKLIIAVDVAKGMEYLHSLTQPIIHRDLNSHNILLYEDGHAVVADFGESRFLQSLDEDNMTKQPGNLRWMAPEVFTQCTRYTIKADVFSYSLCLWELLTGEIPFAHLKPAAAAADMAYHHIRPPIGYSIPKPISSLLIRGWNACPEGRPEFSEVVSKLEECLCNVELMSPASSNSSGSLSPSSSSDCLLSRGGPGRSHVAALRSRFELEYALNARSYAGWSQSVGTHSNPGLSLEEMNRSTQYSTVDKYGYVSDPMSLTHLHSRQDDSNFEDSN
Put plainly: Inhibition of TNNI3K in rat H9c2 cells assessed as reduction in p38 phosphorylation at 0.5 to 1 uM by Western blot analysis. The format is cell-based. As to conditions: dose 0.5-1 µM. The method, boiled down: (§1)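 H9c2 cells under OGD were treated with saline or 0.5 or 1.0 µM inhibitor. Cells were trypsinised, washed in cold PBS, lysed in RIPA with sonication and centrifuged 30 min. Total protein was quantified and separated by SDS-PAGE, then transferred to PVDF. Blots were probed with primary and secondary antibodies and detected by ECL.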
For orientation: Immunoblotting shows a protein as a band on a membrane.

For test [4], the system named is H9c2. Put plainly: Effect on TNNI3K expression in rat H9c2 cells at 0.5 to 1 uM by Western blot analysis. The format is functional, cell-based. The conditions noted are these: dose 0.5-1 µM. A digest of the protocol: as §1
Test [5] concerns Mus musculus. Put plainly: Cardioprotective activity in C57BL/6 mouse model of myocardial infarction assessed as reduction in left ventricular inflammatory cells at 25 mg/kg, ip administered for 28 days and measured on day 28 by H and E staining based fluorescence microscopy. The format is functional, organism-based. The conditions noted are these: time 28.0 day. The method, boiled down: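 MI made in male C57BL/6 mice (5-6 weeks) by permanent LAD ligation under ip ketamine (100mg/kg)/xylazine (10mg/kg), ventilated. Groups: sham, saline (NS), inhibitor 25 mg/kg ip every two days, n=4. Hearts examined after 28 days; TTC, Masson's trichrome and H&E staining of sections for infarct, collagen/scar, LV inflammatory cells and dilatation.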

The test system of test [6] is H9c2. In words: Inhibition of OGD-induced apoptosis in rat H9c2 cells assessed as early apoptotic cells at 0.5 uM incubated for 24 hrs by annexinV-FITC and PI staining based flow cytometry analysis (reference value: 3.53 %). The class given is functional. For orientation: A flow cytometer gives signals particle by particle.
Test [7] has as its system H9c2. Put plainly: Inhibition of OGD-induced apoptosis in rat H9c2 cells assessed as reduction in caspase1 level at 0.5 to 1 uM by Western blot analysis. As to conditions: dose 0.5-1 µM. The class given is functional, cell-based. A digest of the protocol:
as §1

The target of test [8] is T1, Serine/threonine-protein kinase TNNI3K (Rattus norvegicus). Put plainly: Inhibition of TNNI3K in rat H9c2 cells assessed as reduction in p38 phosphorylation at 0.5 to 1 uM by Western blot analysis. The conditions noted are these: dose 0.5-1 µM.
In test [9] the target is Receptor tyrosine-protein kinase erbB-2 (Homo sapiens) (UniProt P04626). In words: Inhibition of recombinant human HER2 (676 to end residues) assessed as residual activity at 1 uM using poly(Glu, Tyr) 4:1 as substrate incubated for 40 mins by [gamma-33P]-ATP scintillation counting based radiometry assay relative to control.
Sequence of Receptor tyrosine-protein kinase erbB-2 (Homo sapiens) (P04626 whole entry): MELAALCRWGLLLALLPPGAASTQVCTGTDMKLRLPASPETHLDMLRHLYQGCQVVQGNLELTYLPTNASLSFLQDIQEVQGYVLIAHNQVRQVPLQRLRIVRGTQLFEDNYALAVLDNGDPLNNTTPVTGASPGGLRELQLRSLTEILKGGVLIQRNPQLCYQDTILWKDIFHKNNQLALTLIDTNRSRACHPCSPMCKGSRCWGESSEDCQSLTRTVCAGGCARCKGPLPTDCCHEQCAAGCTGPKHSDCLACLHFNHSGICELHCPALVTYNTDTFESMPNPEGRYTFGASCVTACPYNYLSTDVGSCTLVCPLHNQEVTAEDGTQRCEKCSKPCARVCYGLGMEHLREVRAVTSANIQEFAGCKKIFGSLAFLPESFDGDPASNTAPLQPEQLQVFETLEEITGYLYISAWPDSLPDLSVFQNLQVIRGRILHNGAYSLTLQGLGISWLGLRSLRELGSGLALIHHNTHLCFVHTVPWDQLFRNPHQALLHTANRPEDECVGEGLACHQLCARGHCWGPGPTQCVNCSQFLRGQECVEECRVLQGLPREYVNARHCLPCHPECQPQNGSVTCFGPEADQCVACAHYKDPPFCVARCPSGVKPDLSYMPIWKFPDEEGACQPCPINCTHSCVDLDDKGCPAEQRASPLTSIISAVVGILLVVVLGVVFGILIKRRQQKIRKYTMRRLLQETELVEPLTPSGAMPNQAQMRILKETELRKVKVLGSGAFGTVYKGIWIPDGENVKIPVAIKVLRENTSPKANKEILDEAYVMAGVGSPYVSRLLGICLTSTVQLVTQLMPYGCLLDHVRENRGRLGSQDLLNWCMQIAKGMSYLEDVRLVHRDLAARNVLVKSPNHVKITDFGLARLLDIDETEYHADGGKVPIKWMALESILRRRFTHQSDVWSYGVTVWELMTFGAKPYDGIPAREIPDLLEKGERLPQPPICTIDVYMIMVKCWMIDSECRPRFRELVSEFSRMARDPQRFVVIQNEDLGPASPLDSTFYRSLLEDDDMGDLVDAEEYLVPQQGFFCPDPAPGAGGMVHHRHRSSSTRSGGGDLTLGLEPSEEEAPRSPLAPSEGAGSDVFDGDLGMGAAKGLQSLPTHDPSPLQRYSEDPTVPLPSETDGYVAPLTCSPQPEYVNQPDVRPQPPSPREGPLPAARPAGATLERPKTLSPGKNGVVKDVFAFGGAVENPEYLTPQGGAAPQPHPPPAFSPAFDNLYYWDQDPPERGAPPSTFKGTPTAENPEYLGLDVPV
Test [10] has as its system H9c2. In words: Inhibition of OGD-induced apoptosis in rat H9c2 cells assessed as early apoptotic cells at 1 uM incubated for 24 hrs by annexinV-FITC and PI staining based flow cytometry analysis (reference value: 3.53 %). The format is functional.
In test [11] the test system is Mus musculus. In words: Cardioprotective activity in C57BL/6 mouse model of myocardial infarction assessed as reduction in collagen deposition at 25 mg/kg, ip administered for 28 days and measured on day 28 by […] staining based fluorescence microscopy. As to conditions: time 28.0 day. The format is functional, organism-based. The method, boiled down:
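Male C57BL/6 mice (5-6 weeks); MI by permanent LAD ligation under ip ketamine (100mg/kg)/xylazine (10mg/kg) with ventilation; sham group operated without LAD occlusion. Post-MI mice randomised to sham, normal saline or inhibitor groups (n=4); 25 mg/kg given ip every two days. Hearts assessed after 28 days: TTC staining (infarct yellow-white, viable red), Masson's trichrome (blue collagen) and H&E.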

Test [12] has as its system H9c2. In words: Inhibition of OGD-induced apoptosis in rat H9c2 cells assessed as reduction in GSDMD level at 0.5 to 1 uM by Western blot analysis. The class given is functional, cell-based. As to conditions: dose 0.5-1 µM. The method, boiled down: as §1
The subject of test [13] is H9c2. Put plainly: Inhibition of OGD-induced apoptosis in rat H9c2 cells assessed as late apoptotic cells at 1 uM incubated for 24 hrs by annexinV-FITC and PI staining based flow cytometry analysis (reference value: 9 %). The format is functional.
For test [14], the system named is H9c2. Put plainly: Inhibition of JNK phosphorylation in rat H9c2 cells at 0.5 to 1 uM by Western blot analysis. As to conditions: dose 0.5-1 µM. The class given is cell-based. A digest of the protocol: as §1
Test [15] has as its target Mitogen-activated protein kinase 1 and 3 (ERK2 and ERK1) (Rattus norvegicus) (UniProt P63086+P21708). In words: Inhibition of ERK1/2 phosphorylation in rat H9c2 cells at 0.5 to 1 uM by Western blot analysis. The format is cell-based. The conditions noted are these: dose 0.5-1 µM. A digest of the protocol: as §1

Sequence of Mitogen-activated protein kinase 1 and 3 (ERK2 and ERK1) (Rattus norvegicus) (P21708 whole entry, looked up): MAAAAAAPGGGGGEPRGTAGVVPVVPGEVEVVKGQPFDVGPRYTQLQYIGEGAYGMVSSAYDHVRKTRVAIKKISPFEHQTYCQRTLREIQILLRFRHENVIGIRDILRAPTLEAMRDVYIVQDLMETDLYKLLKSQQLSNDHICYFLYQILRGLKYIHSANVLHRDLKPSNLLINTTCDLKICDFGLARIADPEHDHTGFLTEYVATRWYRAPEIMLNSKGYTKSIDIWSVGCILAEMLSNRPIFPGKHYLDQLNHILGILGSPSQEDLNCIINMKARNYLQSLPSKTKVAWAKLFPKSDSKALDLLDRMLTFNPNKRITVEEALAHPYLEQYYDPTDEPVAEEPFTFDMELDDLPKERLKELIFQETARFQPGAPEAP
Sequence of Mitogen-activated protein kinase 1 and 3 (ERK2 and ERK1) (Rattus norvegicus) (P63086 whole entry, looked up): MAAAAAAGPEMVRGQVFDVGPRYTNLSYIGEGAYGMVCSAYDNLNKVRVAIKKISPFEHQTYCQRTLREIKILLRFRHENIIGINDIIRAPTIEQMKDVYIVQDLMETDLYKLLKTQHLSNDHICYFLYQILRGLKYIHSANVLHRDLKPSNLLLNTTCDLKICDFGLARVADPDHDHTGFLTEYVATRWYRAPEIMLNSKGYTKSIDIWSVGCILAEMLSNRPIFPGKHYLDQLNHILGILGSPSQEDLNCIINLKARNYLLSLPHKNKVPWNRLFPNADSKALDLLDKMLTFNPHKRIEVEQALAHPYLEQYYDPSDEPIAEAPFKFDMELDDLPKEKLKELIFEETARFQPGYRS

Take `CN(C)CCCN1CCc2c(sc3ncnc(Nc4ccc(N(C)C)c(NC(=O)c5ccco5)c4)c23)C1`: the inhibition entry (in the test on H9c2 [1]; in the test with Mus musculus [2]; in [3]; in test [8]) was “Active” each time. Moreover, the inhibition result (with H9c2 [4]; in the test with H9c2 [7]; with H9c2 [12]; in the test on H9c2 [14]; in test [15]) was “inactive” each time. Moreover, the result with Mus musculus [5] and in the test with Mus musculus [11] was Active. The inhibition at 0.5 µM in the test on H9c2 [6] worked out at 3.59%. The Activity in [9] was 96%. For the same molecule, the inhibition at 1 µM in the test with H9c2 [10] was 3.17%; in the test on H9c2 [13] it was 5.02%.

For orientation: inhibition means the share of the control response that was lost under treatment.
